Paper PMC12125705 (Journal of medicinal chemistry, 2017)
≈ marks a conversion by molar mass, not a printed value. Like-named read-outs stand apart in the source and are kept apart here.

How the values were obtained:
MRSA 33591 = experiment: MIC by microbroth dilution; format: cell-based, Staphylococcus aureus; conditions: 24 h, 37 °C
In short: (§1)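 CLSI microbroth dilution in Mueller-Hinton broth. Strains were grown at 37 °C with shaking to log phase, pelleted, and resuspended in 0.85% saline to OD625 0.1. Final inoculum 5 × 10^5 CFU/mL in 96-well plates, tested in triplicate, incubated 24 h at 37 °C. Growth was read as OD at 625 nm.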

MRSA A960649 = experiment: MIC by microbroth dilution; format: cell-based, Staphylococcus aureus; conditions: 24 h, 37 °C
In short: as §1

S. aureus 29213 [1] = experiment: MIC by microbroth dilution; format: cell-based, Staphylococcus aureus; conditions: 24 h, 37 °C
S. aureus 33591 [2] = experiment: MIC by microbroth dilution; format: cell-based, Staphylococcus aureus; conditions: 24 h, 37 °C
S. epidermidis 12384 = experiment: MIC by microbroth dilution; format: cell-based, Staphylococcus epidermidis; conditions: 24 h, 37 °C
In short: as §1

E. faecium BM4105RF = experiment: MIC by microbroth dilution; format: cell-based, Enterococcus faecium; conditions: 24 h, 37 °C
E. faecalis 29212 [3] = experiment: MIC by microbroth dilution; format: cell-based, Enterococcus faecalis; conditions: 24 h, 37 °C
S. flexneri 2457NR517 = experiment: MIC by microbroth dilution; format: cell-based, Shigella flexneri; conditions: 24 h, 37 °C
E. coli 25922 [4] = experiment: MIC by microbroth dilution; format: cell-based, Escherichia coli; conditions: 24 h, 37 °C
E. coli K12 [5] = experiment: MIC by microbroth dilution; format: cell-based, Escherichia coli; conditions: 24 h, 37 °C
A. baumanni 19606 = experiment: MIC by microbroth dilution; format: cell-based, Acinetobacter baumanni
In short: as §1

P. aeruginosa 27853 = experiment: MIC by microbroth dilution; format: cell-based, Pseudomonas aeruginosa; conditions: 24 h, 37 °C
K. pneumoniae NR15410 = experiment: MIC by microbroth dilution; format: cell-based, Klebsiella pneumoniae; conditions: 24 h, 37 °C
In short: as §1

E. cloacae 13047 = experiment: MIC by microbroth dilution; format: cell-based, Enterobacter cloacae; conditions: 24 h, 37 °C
In short: as §1

C. freundii 4747CFAA = experiment: MIC by microbroth dilution; format: cell-based, Citrobacter freundii; conditions: 24 h, 37 °C
In short: as §1

[6] = biological target: RNA topoisomerase activity of E. coli topoisomerase I (EcoTop1) (Escherichia coli, UniProt P06612); experiment: RNA topoisomerase inhibition assay; format: biochemical; conditions: 10 nM EcoTop1; for inhibitory effect on the RNA topoisomerase activity of EcoTop1: at concentrations up to 50 μM; for concentration at which RNA topoisomerase activity is inhibited: concentration-dependent, 2.5–40 μM tested
[7] = test system: human prostate cancer cell line DU-145; experiment: Cytotoxicity; format: cell-based; conditions: 48 h treatment, SRB
In short: (§2)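 Cells grown per ATCC protocols, trypsin-EDTA harvested, trypan-blue counted, seeded at […] cells/well, and allowed to recover 24 h (37 °C, 5% CO2). They were then treated in triplicate at final 20, 10, 5, 2.5, 1.25, 0.625 and 0.0625 μM for 48 h. Fixed with cold TCA (16% final, 4 °C, 1 h), stained 15 min with SRB in 1% acetic acid, dye dissolved in 10 mM Tris base, A560 read. IC50 derived from absorbance; study done in duplicate.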

[8] = test system: Gram-positive bacterial strains; experiment: MIC by microbroth dilution, summary over strains in text; format: cell-based; conditions: Shigella flexneri, read-out: MIC values against most Gram-positive strains
S. aureus 29213 [9] = conditions: compounds 1–4 reproduced; ref [35]; cited from earlier work
S. aureus 33591 [10] = conditions: compounds 1–4 reproduced; ref [35]; cited from earlier work
E. faecalis 29212 [11] = conditions: compounds 1–4 reproduced; ref [35]; cited from earlier work
[12] = biological target: T1, human DNA topoisomerase I (Homo sapiens, UniProt P11387); conditions: read-out: IC50 hTopoI, values reproduced, ref [35]; cited from earlier work
T1 sequence (P11387 1-765): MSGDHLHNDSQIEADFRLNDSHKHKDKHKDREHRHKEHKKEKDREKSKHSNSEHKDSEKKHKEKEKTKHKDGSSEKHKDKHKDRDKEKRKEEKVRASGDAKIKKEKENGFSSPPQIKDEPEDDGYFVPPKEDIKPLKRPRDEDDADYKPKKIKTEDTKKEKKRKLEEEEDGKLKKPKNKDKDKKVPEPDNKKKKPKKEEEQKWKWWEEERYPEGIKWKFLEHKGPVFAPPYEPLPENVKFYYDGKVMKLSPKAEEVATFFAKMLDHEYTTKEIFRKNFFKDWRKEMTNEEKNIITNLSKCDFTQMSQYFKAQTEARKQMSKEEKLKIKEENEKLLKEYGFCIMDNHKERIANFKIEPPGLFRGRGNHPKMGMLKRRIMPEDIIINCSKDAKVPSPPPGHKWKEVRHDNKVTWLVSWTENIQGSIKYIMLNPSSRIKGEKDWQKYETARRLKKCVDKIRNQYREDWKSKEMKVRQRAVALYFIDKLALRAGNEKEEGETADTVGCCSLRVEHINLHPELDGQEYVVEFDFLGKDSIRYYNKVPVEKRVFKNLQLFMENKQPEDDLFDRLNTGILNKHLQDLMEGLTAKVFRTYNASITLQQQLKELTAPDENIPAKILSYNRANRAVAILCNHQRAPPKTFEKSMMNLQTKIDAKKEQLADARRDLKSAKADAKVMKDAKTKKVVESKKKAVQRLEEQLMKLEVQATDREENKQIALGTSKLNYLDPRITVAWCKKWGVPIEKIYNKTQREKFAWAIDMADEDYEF

E. coli 25922 [13] = conditions: compounds 1–4 reproduced; ref [35]; cited from earlier work
E. coli K12 [14] = conditions: compounds 1–4 reproduced; ref [35]; cited from earlier work
Cytotoxicity [15] = format: cell-based, human; conditions: human, DU-145 prostate cancer cells
In short: as §2

Cytotoxicity [16] = format: cell-based; conditions: human, PCS 201-010 normal dermal fibroblast cells
In short: as §2

[17] = biological target: E. coli DNA topoisomerase I (Escherichia coli, UniProt P06612); format: biochemical; conditions: at 50 μM
E. coli DNA topoisomerase I, sequence (P06612 whole entry): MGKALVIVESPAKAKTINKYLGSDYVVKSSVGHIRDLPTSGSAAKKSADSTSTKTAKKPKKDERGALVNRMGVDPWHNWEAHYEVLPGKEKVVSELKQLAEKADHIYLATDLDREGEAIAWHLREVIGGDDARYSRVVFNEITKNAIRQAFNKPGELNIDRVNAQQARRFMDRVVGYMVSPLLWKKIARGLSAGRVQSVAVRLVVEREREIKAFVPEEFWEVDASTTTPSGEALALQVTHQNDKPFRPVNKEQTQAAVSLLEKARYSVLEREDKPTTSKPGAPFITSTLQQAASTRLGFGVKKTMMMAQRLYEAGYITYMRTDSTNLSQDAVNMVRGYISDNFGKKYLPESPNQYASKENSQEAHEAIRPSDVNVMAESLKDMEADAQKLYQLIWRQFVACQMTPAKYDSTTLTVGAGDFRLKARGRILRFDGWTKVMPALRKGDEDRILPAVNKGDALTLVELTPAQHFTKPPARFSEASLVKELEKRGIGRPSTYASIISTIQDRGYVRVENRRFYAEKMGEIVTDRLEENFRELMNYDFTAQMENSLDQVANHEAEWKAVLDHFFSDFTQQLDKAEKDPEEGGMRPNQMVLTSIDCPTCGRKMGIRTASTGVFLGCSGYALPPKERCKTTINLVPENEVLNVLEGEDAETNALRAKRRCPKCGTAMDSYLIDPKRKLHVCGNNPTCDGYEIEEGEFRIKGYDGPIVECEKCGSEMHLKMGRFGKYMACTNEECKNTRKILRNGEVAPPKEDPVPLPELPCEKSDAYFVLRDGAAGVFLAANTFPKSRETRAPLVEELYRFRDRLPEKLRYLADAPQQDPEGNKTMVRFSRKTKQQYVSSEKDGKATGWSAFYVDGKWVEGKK

RNA topoisomerase activity of E. coli topoisomerase I (EcoTop1), sequence (P06612 whole entry): as above

Row | Molecule | inhibitory effect on the RNA topoisomerase activity of EcoTop1 [6] | cytotoxicity to DU-145 compared with Hoechst 33258 [7] | MIC [8] [µg/mL] | MIC S. aureus 29213 (S. aureus 29213 [9]) [µg/mL] | MIC S. aureus 33591 (S. aureus 33591 [10]) [µg/mL] | IC50 [12] [µM] | MIC E. coli K12 (E. coli K12 [14]) [µg/mL] | IC50 at 48 h (Cytotoxicity [15]) [µM] | further results
1 | 6-(4-Methylpiperazin-1-yl)-2-(4-(2-(4-(oct-7-ynyl)-1H-1,2,3-triazol-1-yl)ethoxy)phenyl)-1H-benzo[d]imidazole [Compound 22] | – | – | – | – | – | – | – | – | MIC MRSA 33591 (MRSA 33591): >32 µg/mL; MIC MRSA A960649 (MRSA A960649): >32 µg/mL; MIC S. aureus 29213 (S. aureus 29213 [1]): 16 to 32 µg/mL; MIC S. aureus 33591 (S. aureus 33591 [2]): 16 to 32 µg/mL; MIC S. epidermidis 12384 (S. epidermidis 12384): >32 µg/mL; MIC E. faecium BM4105RF (E. faecium BM4105RF): >32 µg/mL; MIC E. faecalis 29212 (E. faecalis 29212 [3]): 16 to 32 µg/mL; MIC S. flexneri 2457NR517 (S. flexneri 2457NR517): >32 µg/mL; MIC E. coli 25922 (E. coli 25922 [4]): 16 µg/mL; MIC E. coli K12 (E. coli K12 [5]): 16 µg/mL; MIC A. baumanni 19606 (A. baumanni 19606; 24 h, 37 °C): >32 µg/mL; MIC P. aeruginosa 27853 (P. aeruginosa 27853): 16 µg/mL; MIC K. pneumoniae NR15410 (K. pneumoniae NR15410): >32 µg/mL; MIC E. cloacae 13047 (E. cloacae 13047): >32 µg/mL; MIC C. freundii 4747CFAA (C. freundii 4747CFAA): >32 µg/mL
2 | C#CCOc1ccc(-c2nc3ccc(-c4nc5ccc(N6CCN(C)CC6)cc5[nH]4)cc3[nH]2)cc1 [Compound 1] | no discernible inhibitory effect | more cytotoxic | 0.3 to 4 (≈ 0.649 to 8.65 µM) | 2 to 4 | 2 to 4 | – | – | – | MIC E. faecalis 29212 (E. faecalis 29212 [11]): 16 to 32 µg/mL
3 | C#CCCCCOc1ccc(-c2nc3ccc(-c4nc5ccc(N6CCN(C)CC6)cc5[nH]4)cc3[nH]2)cc1 [Compound 2] | no discernible inhibitory effect | more cytotoxic | 0.3 to 4 (≈ 0.594 to 7.93 µM) | 2 to 4 | 2 to 4 | > 50 | 8 to 16 | – | MIC E. coli 25922 (E. coli 25922 [13]): 8 to 16 µg/mL
4 | C#CCCCCCCCCCOc1ccc(-c2nc3ccc(-c4nc5ccc(N6CCN(C)CC6)cc5[nH]4)cc3[nH]2)cc1 [Compound 3] | – | – | – | – | – | > 50 | 8 to 16 | > 10 | concentration at which RNA topoisomerase activity is inhibited [6]: about 10 μM; MIC E. faecalis 29212 (E. faecalis 29212 [11]): 16 to 32 µg/mL
5 | C#CCOCCCCOc1ccc(-c2nc3ccc(-c4nc5ccc(N6CCN(C)CC6)cc5[nH]4)cc3[nH]2)cc1 [Compound 4] | no discernible inhibitory effect | more cytotoxic | 0.3 to 4 (≈ 0.561 to 7.48 µM) | 2 to 4 | 2 to 4 | > 50 | 8 to 16 | – | MIC E. coli 25922 (E. coli 25922 [13]): 8 to 16 µg/mL
6 | C#CCOCCCCCCCCCCCCOc1ccc(-c2nc3ccc(-c4nc5ccc(N6CCN(C)CC6)cc5[nH]4)cc3[nH]2)cc1 [Compound 8, 6-(4-Methylpiperazin-1-yl)-2′-(4-(12-(prop-2-ynyloxy)dodecyloxy)phenyl)-1H,3′H-2,5′-bibenzo[d]imidazole] | – | – | – | – | – | – | – | > 10 | concentration at which RNA topoisomerase activity is inhibited [6]: about 10 μM; IC50 at 48 h (Cytotoxicity [16]): > 10 µM
7 | C#CCOCCOCCOCCOCCOCCOCCOc1ccc(-c2nc3ccc(-c4nc5ccc(N6CCN(C)CC6)cc5[nH]4)cc3[nH]2)cc1 [Compound 9, 2′-(4-(3,6,9,12,15,18-Hexaoxahenicos-20-ynyloxy)phenyl)-6-(4-methylpiperazin-1-yl)-1H,3′H-2,5′-bibenzo[d]imidazole] | no discernible inhibitory effect | – | – | – | – | – | – | > 10 | inhibition of the activity of E. coli DNA topoisomerase I [17]: did not significantly inhibit; MIC (A. baumanni 19606; Acinetobacter, 19606, 24 h, read-out: MIC A. baumanni 19606): > 32 µg/mL
